One assay deals with Protease (Human immunodeficiency virus 1, UniProt Q9YQ12). Briefly: Inhibition of wild type HIV-1 NL4-3 protease expressed in Escherichia coli Rosetta (DE3)pLysS using Ac-Thr-Ile-Nle-Nle-Gln-Arg-NH2 as substrate by fluorescence assay.
Assay [1] concerns Human immunodeficiency virus 1. Briefly: Antiviral activity against HIV-1 LAI infected in human MT2 cells. The class given is functional, organism-based. As to conditions: Human immunodeficiency virus 1, LAI.
Assay [2] relates to Human immunodeficiency virus 1. The assay can be described thus: Antiviral activity against ATV resistant HIV1 harboring protease L23I/E34Q/K43I/M46I/I50L/G51A/L63P/A71V/V82A/T91A mutant infected in human MT4 cells assessed as reduction in p24 Gag protein production after 7 days by chemiluminescent enzyme immunoassay. It is filed as functional, organism-based. As to conditions: Human immunodeficiency virus 1, MT4, 168 h. The method in brief: (§1)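 Variants had been selected by passaging HIV-1 NL4-3 in MT-4 cells under increasing PI concentrations (up to 5 μM). Assays were run in duplicate; values are means (± S.D.) of two independent experiments.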

The subject of assay [3] is Human immunodeficiency virus 1. The assay can be described thus: Antiviral activity against LPV resistant HIV1 harboring protease L10F/[…]I54V/V82A mutant infected in human MT4 cells assessed as reduction in p24 Gag protein production after 7 days by chemiluminescent enzyme immunoassay. The class given is functional, organism-based. As to conditions: Human immunodeficiency virus 1, MT4, 168 h. The method in brief: as §1

Assay [4] concerns Human immunodeficiency virus 1. Briefly: Antiviral activity against APV resistant HIV1 harboring protease L10F/M46I/I50V/I85V mutant infected in human MT4 cells assessed as reduction in p24 Gag protein production after 7 days by chemiluminescent enzyme immunoassay. It is filed as functional, organism-based. As to conditions: Human immunodeficiency virus 1, MT4, 168 h. The method in brief:
as §1

Assay [5] relates to Human immunodeficiency virus 1. The assay can be described thus: Resistance index, ratio of EC50 for antiviral activity against APV resistant HIV1 harboring protease L10F/M46I/I50V/I85V mutant infected in human MT4 cells to EC50 for antiviral activity against wild type HIV1 NL4-3 infected in human MT4 cells. The class given is functional.
Assay [6] deals with Human immunodeficiency virus 1. The assay can be described thus: Resistance index, ratio of EC50 for antiviral activity against LPV resistant HIV1 harboring protease L10F/[…]I54V/V82A mutant infected in human MT4 cells to EC50 for antiviral activity against wild type HIV1 NL4-3 infected in human MT4 cells. It is filed as functional.
The subject of assay [7] is Human immunodeficiency virus 1. The assay can be described thus: Antiviral activity against wild type HIV1 NL4-3 infected in human MT4 cells assessed as reduction in p24 Gag protein production after 7 days by chemiluminescent enzyme immunoassay. The conditions noted are these: Human immunodeficiency virus 1, NL4-3, MT4, 168 h. The class given is functional, organism-based.

Assay [8] has as its system Human immunodeficiency virus 1. Briefly: Resistance index, ratio of EC50 for antiviral activity against ATV resistant HIV1 harboring protease L23I/E34Q/K43I/M46I/I50L/G51A/L63P/A71V/V82A/T91A mutant infected in human MT4 cells to EC50 for antiviral activity against wild type HIV1 NL4-3 infected in human MT4 cells. The class given is functional.

A value given as a limit tells only on which side of the number the result lay.

Sequence of Protease (Q9YQ12 whole entry): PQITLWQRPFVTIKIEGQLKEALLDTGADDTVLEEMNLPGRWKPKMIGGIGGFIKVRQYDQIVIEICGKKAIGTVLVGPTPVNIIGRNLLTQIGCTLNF

Turning to `COc1ccc(S(=O)(=O)N(CC(C)C)C[C@@H](O)[C@H](Cc2ccccc2)NC(=O)O[C@H]2C[C@H]3CCO[C@H]4OC[C@@H]2[C@@H]34)cc1`, the Ki – broadly, a measure of affinity in units of concentration, obtained from inhibition or displacement – on Protease stood at 0.005 nM. Also, the half-inhibitory concentration (IC50) (as a rule, the concentration at which inhibition is half-maximal) in [1] worked out at 29 nM.

As to `Cc1cccc(C)c1OCC(=O)N[C@@H](Cc1ccccc1)[C@@H](O)C[C@H](Cc1ccccc1)NC(=O)[C@H](C(C)C)N1CCCNC1=O` [LOPINAVIR], the values for the EC50 in [2], in [3] and in assay [4] were above 1000 nM, above 1000 nM and 390 nM, respectively.

As for `COC(=O)N[C@H](C(=O)N[C@@H](Cc1ccccc1)[C@@H](O)CN(Cc1ccc(-c2ccccn2)cc1)NC(=O)[C@@H](NC(=O)OC)C(C)(C)C)C(C)(C)C` [ATAZANAVIR], the “Ratio EC50” value in [5] is 21; in assay [6] it was 9; in assay [8] it was above 303. For the same compound, the EC50 (usually the concentration that produces a half-maximal response) is 3.3 nM in [7], above 1000 nM in [2], 29 nM in assay [3] and 70 nM in [4].

At Protease, `COc1ccc(S(=O)(=O)N(CC(C)C)C[C@@H](O)[C@H](Cc2ccccc2)NC(=O)O[C@H]2C[C@@H]3CO[C@@H]4OC[C@H]2[C@H]34)cc1` registered a Ki of 0.05 nM. In assay [1], the IC50 was 21 nM.

In the case of `COc1ccc(S(=O)(=O)N(CC(C)C)C[C@@H](O)[C@H](Cc2ccccc2)NC(=O)O[C@@H]2C[C@@H]3CO[C@@H]4OCC[C@H]2[C@H]34)cc1`, at Protease, the Ki amounted to 0.008 nM. Half-maximal inhibition in assay [1] (IC50) required 9 nM.

Turning to `COc1ccc(S(=O)(=O)N(CC(C)C)C[C@@H](O)[C@H](Cc2ccccc2)NC(=O)O[C@@H]2C[C@@H]3CO[C@@H]4CCC[C@H]2[C@H]34)cc1`, the Ki at Protease is 4.55 nM. This compound displayed an IC50 in assay [1] above 1000 nM.

Regarding `CC(C)CN(C[C@@H](O)[C@H](Cc1ccccc1)NC(=O)O[C@@H]1C[C@@H]2CO[C@@H]3OCC[C@H]1[C@H]23)S(=O)(=O)c1ccc2nc(NC3CC3)sc2c1`, the affinity on Protease, expressed as Ki, was 0.5 nM. This compound also displayed an IC50 in assay [1] of 0.9 nM.

On Protease, `COc1ccc(S(=O)(=O)N(CC(C)C)C[C@@H](O)[C@H](Cc2ccccc2)NC(=O)O[C@H]2C[C@H]3CO[C@H]4O[C@H](C)C[C@@H]2[C@@H]34)cc1` registered a Ki of 0.05 nM. In [1], the IC50 worked out at 130 nM.

For the compound `CC(C)CN(C[C@@H](O)[C@H](Cc1cc(F)cc(F)c1)NC(=O)O[C@H]1CC2CO[C@H]3OCC[C@@H]1[C@@H]23)S(=O)(=O)c1ccc2nc(NC3CC3)sc2c1` (stereo partly specified), the results for the “Ratio EC50” value in [5], in assay [6] and in assay [8] were 0.3, 2 and 1, respectively. The EC50 is 2 nM in assay [7], 1.5 nM in assay [2], 2 nM in [3] and 0.32 nM in assay [4]. On Protease, this compound registered a Ki of 0.012 nM. In assay [1], this compound showed an IC50 of 0.023 nM.

Take `CC(C)CN(C[C@@H](O)[C@H](Cc1ccccc1)NC(=O)O[C@H]1CCOC1)S(=O)(=O)c1ccc(N)cc1`: the “Ratio EC50” value was above 11 in [5], 2 in assay [6] and 11 in [8]. Moreover, the EC50 was 87 nM in [7], above 1000 nM in assay [2], 190 nM in [3] and above 1000 nM in [4].

Turning to `CC(C)CN(C[C@@H](O)[C@H](Cc1cc(F)cc(F)c1)NC(=O)O[C@@H]1C[C@@H]2CO[C@@H]3OCC[C@H]1[C@H]23)S(=O)(=O)c1ccc2nc(NC3CC3)sc2c1`, the “Ratio EC50” value is on record as 0.2 in [5], 1 in assay [6] and 0.3 in assay [8]. For the same compound, the EC50 was found to be 1.2 nM in [7], 0.6 nM in assay [2], 2 nM in [3] and 0.3 nM in assay [4]. Further, the Ki at Protease came to 0.002 nM. The compound also gave an IC50 in assay [1] of 0.027 nM.

In turn, `COC[C@@H]1C[C@@H]2[C@H]3[C@H](CO[C@H]3O1)C[C@@H]2OC(=O)N[C@@H](Cc1ccccc1)[C@H](O)CN(CC(C)C)S(=O)(=O)c1ccc(OC)cc1` came in with an inhibition constant Ki on Protease of 0.09 nM. In addition, in assay [1], the IC50 worked out at 248 nM.

For the compound `CC(C)CN(C[C@@H](O)[C@H](Cc1ccccc1)NC(=O)O[C@H]1CO[C@H]2OCC[C@H]21)S(=O)(=O)c1ccc(N)cc1`, the EC50 in [2] came to 24 nM.

`COc1ccc(S(=O)(=O)N(CC(C)C)C[C@@H](O)[C@H](Cc2ccccc2)NC(=O)O[C@H]2C[C@H]3CO[C@H]4CCC[C@@H]2[C@@H]34)cc1`: the Ki on Protease was determined as 0.45 nM. Moreover, the half-inhibitory concentration (IC50) in assay [1] is above 1000 nM.

On Protease, `COc1ccc(S(=O)(=O)N(CC(C)C)C[C@@H](O)[C@H](Cc2ccccc2)NC(=O)O[C@H]2C[C@H]3CO[C@H]4OCC[C@@H]2[C@@H]34)cc1` came in with a Ki of 0.045 nM. Also, in assay [1], it took 31 nM to reach half-maximal inhibition (IC50).

Consider `CC(C)CN(C[C@@H](O)[C@H](Cc1ccccc1)NC(=O)O[C@H]1CC2CO[C@H]3OCC[C@@H]1[C@@H]23)S(=O)(=O)c1ccc2nc(NC3CC3)sc2c1` (stereo partly specified), for which the Ki on Protease stood at 0.01 nM. The compound further yielded an IC50 in [1] of 1.4 nM.

(Values after ChEMBL document CHEMBL4190391 (J Med Chem, 2018).)
